High-throughput results: PubChem BioAssay, Broad Institute
Only some compounds are listed: those with a hit (about 1.9% of all), similar ones and a draw of the others.
Cneo AK release: Cryptococcus neoformans cell lysis inducers, primary screen, AK release luminescence, single concentration; C. neoformans lysis, adenylate kinase release luminescence, 4 h; normalised: neutral wells 0, clomiphene wells 100; lysis activity, % at 15 µM; 0.2% of 360,000 active; AID 651654, 2012;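 active = mean lysis activity across replicates of at least 80%, whatever share of replicates individually reach that level; inactive = mean lysis activity below 80%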
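Signal: Adenylate kinase release luminescence | Assay system: Log-phase Cryptococcus neoformans yeast cells | Input: Cells at 5 × 10^6 per mL | Buffer or medium: Fresh YPD growth medium | Compound: Single dose | Schedule: Static 4 h at 37 °C with compound, 1 h detection | Controls: Clomiphene | Read-out: Luminescence rise reflecting yeast cell lysis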
Xi reactivation: activators of inactive X chromosome reactivation, primary screen, imaging, XiGFP fibroblasts, GFP high-content imaging, set 2 | activation, % at 7.58 µM | AID 743238, 2013 | XiGFP mouse fibroblasts, % GFP-positive cells imaging, 3 d; cells co-treated with 5-aza-dC sensitizer; scaled so ellipticine positive control = 100% | 0.055% of 360,000 active;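 active = mean normalized replicate activation at least 10% and every replicate at or above 10%; inconclusive = only one of the two criteria met; inactive = mean below 10% and not all replicates reach 10%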;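 also: 0% = median of on-plate neutral control wells and 100% = ellipticine 6 µM median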
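Schedule: 3 d treatment, 15 min room-temperature fixation; system: 68-5-11 XiGFP fibroblast line; buffer or medium: DMEM plus 5-aza-dC sensitizer; control set: ellipticine 6 µM positive control; compound: one concentration, pinned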
PGC1a acetyl inh: inhibitors of PGC1a acetylation signal, primary screen, cell-based, U2OS, AlphaScreen, inhibitor mode; AlphaScreen anti-acetyl-lysine; with virally co-expressed GCN5 acetyltransferase; inhibition, % at 15.6 µM; 0.17% of 350,000 active; AID 651687, 2012;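 active = every replicate shows inhibition of at least 40%; inconclusive = mean inhibition at least 40% but some replicate below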;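 also: 0% = neutral control wells and 100% = positive control wells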
DENV2 CPE rescue: inhibitors of DENV2 cytopathic effect, primary screen, cell-based, plate reader, single concentration. DENV2-infected cells, cytopathic effect rescue. CPE inhibition, % at 9.99 µM. 1.7% of 350,000 active; in the data active = CPE inhibition above about 20%, passing the limit was not always enough; inconclusive = no clear call, values can overlap the other calls; tested in BHK-21 cells;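 also: 0% = median of neutral control wells and 100% = median of positive control wells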
FN deposit inh: inhibitors of fibronectin matrix deposition, primary screen, AH1F cells, Alexa488-fibronectin fluorescence, plate reader; AH1F fibroblasts, overnight; inhibition, % at 12.6 µM; 0.086% of 350,000 active;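 active = mean inhibition across replicates of 30% or more, regardless of how many single replicates reach that level; inconclusive = mean under 30% yet at least half of replicates reach 30%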;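 also: positive control wells lacked labelled fibronectin entirely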
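Material: AH1F fibroblast monolayer depositing Alexa488-labelled fibronectin into matrix | Input: 10000 AH1F cells/well | Medium: DMEM plus 2% serum, read in PBS | Reagent: Alexa488-fibronectin, 24 nM final in well | Compound dosing: One dose per compound, pinned | Schedule: 1 h adhesion, overnight exposure | Measured by: Fluorescence at 485 nm excitation, 525 nm emission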
F508del corr: F508del CFTR correction, initial screen, CFBE line, single point; CFBE cells, YFP halide quenching; stimulated with forskolin plus potentiator P3; % fluorescence drop versus neutral controls; activity (quench increase), % at 7.58 µM; 0.36% of 350,000 active;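 active = mean added fluorescence quench of at least 8% versus neutral control, with both replicates also reaching 8%; inconclusive = only one of the mean or replicate conditions met; inactive = mean below 8% and not both replicates reaching 8%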;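 also: cells transiently co-express mutant CFTR-F508del with the halide-sensitive YFP; corrector assay measuring rescue of mutant channel to the surface after 24 h compound exposure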
Numbers without * were called inactive; ? = inconclusive; . = no result given.

SMILES	Cneo AK release	Xi reactivation	PGC1a acetyl inh	DENV2 CPE rescue	FN deposit inh	F508del corr
COCC(=O)N1[C@H](C#N)[C@H](c2ccccc2-c2ccccc2)[C@@H]1CO	.	0	-1	1	-4	1
C[C@@H]1CN([C@H](C)CO)C(=O)c2cc(NC(=O)CCN3CCOCC3)ccc2O[C@H]1CN(C)Cc1ccc(C(=O)O)cc1	1	-1	0	1	.	-2
O=C(NCC[C@@H]1CC[C@@H](NS(=O)(=O)c2ccc(F)cc2)[C@H](CO)O1)c1ccc2c(c1)OCO2	12	1	-10	14	-20	-2
C[C@H]1CN([C@@H](C)CO)C(=O)c2cc(C#CCN(C)C)cnc2O[C@H]1CN(C)Cc1ccc(F)cc1	58	0	-7	32*	9	2
C[C@@H]1CCCCO[C@H](CN(C)C)[C@H](C)CN([C@H](C)CO)C(=O)c2cc(NC(=O)Cc3ccccc3)ccc2O1	-2	0	8	0	.	1
COc1ccc(OC)c(Nc2c3c(nc4ccccc24)CCC3)c1	-1	0	-3	11	4	6
CC(C)OC(=O)N(C)C[C@@H]1OCc2ccccc2-c2ccccc2C(=O)N([C@H](C)CO)C[C@@H]1C	-2	0	14	1	-14	-3
C[C@@H]1CN([C@H](C)CO)C(=O)c2cccc(NC(=O)Nc3ccccc3)c2O[C@H]1CN(C)C(=O)Nc1ccccc1	-8	0	-6	52*	-3	1
C=CCN1C=C2C(=O)C(C)(OC(=O)CCC(=O)OC)C(=O)C=C2C=C1C1CC1 (stereo not drawn)	-3	0	3	50*	1	0
COc1ccc(S(=O)(=O)N(C)C[C@@H]2Oc3ccc(NC(=O)CCC(F)(F)F)cc3CC(=O)N([C@@H](C)CO)C[C@@H]2C)cc1	0	0	-12	42*	.	2
CCCNC(=O)N(C)C[C@H]1Oc2cc(-c3cncnc3)ccc2S(=O)(=O)N([C@@H](C)CO)C[C@H]1C	-1	-1	5	0	8	-1
C/C=C/c1ccccc1[C@H]1[C@@H](C#N)N(C(=O)CN2CCOCC2)[C@@H]1CO	.	0	-1	39*	2	0
C[C@H](CO)N1C[C@H](C)[C@H](CN(C)C(=O)Nc2ccc3c(c2)OCO3)Oc2ccc(N(C)C)cc2C1=O	-6	1	-12	3	.	-2
C[C@H]1CN([C@@H](C)CO)C(=O)c2cc(C3=CCCCC3)cnc2O[C@H]1CN(C)Cc1cccc(F)c1	1	0	-9	5	13	0
O=C1C=CCCN1S(=O)(=O)/C=C/c1ccccc1	-5	.	59*	0	.	-5
CCCNC(=O)N(C)C[C@@H]1Oc2ncc(C3=CCCC3)cc2C(=O)N([C@H](C)CO)C[C@H]1C	-6	-1	-9	-2	.	1
C[C@@H]1CN([C@H](C)CO)C(=O)c2cccc(NC(=O)c3ccncc3)c2O[C@@H]1CN(C)S(=O)(=O)c1cccs1	-18	0	-4	26*	.	1
CN(C)CCCNC(=O)C[C@@H]1CC[C@H](NS(=O)(=O)c2ccccc2)[C@@H](CO)O1	6	0	3	-4	9	0
Cc1ccc(S(=O)(=O)N2C[C@H]3[C@H]4C(=O)N(C)C(=O)[C@H]4CC(=O)[C@H]3[C@@H]2c2ccccc2Cl)cc1	21	0	-4	-2	4	-3
CO[C@H]1CC[C@@H]2CCN(C)C(=O)C[C@@H](c3ccccc3)CN(C)C(=O)c3cc(C#N)ccc3OC[C@H]1O2	3	0	.	1	-1	.
CC(C)CC#Cc1ccc([C@H]2[C@H](CO)N3CCCCN(S(=O)(=O)Cc4ccccc4)C[C@@H]23)cc1	0	0	-11	10	.	-2
CC(C)OC(=O)c1c(F)c(F)c(N2CCOCC2)c(F)c1F	8	.	57*	.	3	.
O=C(CN1CCOCC1)N1CCCCN2[C@H](CO)[C@@H](c3ccc(-c4ccccc4)cc3)[C@H]2C1	-3	0	9	54*	.	-2
COc1ccc(C#Cc2ccc([C@H]3[C@@H](CO)N4CCCCN(C(=O)c5ccncc5)C[C@H]34)cc2)cc1	-5	0	5	47*	.	-3
C[C@H]1CCCCO[C@H](CN(C)Cc2ccc(Cl)c(Cl)c2)[C@@H](C)CN([C@@H](C)CO)C(=O)c2cc(NS(C)(=O)=O)ccc2O1	1	-1	.	1	.	3
SMILES	Cneo AK release	Xi reactivation	PGC1a acetyl inh	DENV2 CPE rescue	FN deposit inh	F508del corr
COc1ccccc1Oc1ccc2c(c1)C(=O)N(c1ccc(C)cc1)C2=O	.	.	104*	.	.	.
C[C@H](CO)N1C[C@H](C)[C@@H](CN(C)C(=O)C2CCC2)Oc2ncc(C#CC(C)(C)O)cc2C1=O	-1	-1	5	23*	.	2
C[C@H](CO)N1C[C@H](C)[C@H](CN(C)C(=O)Nc2cccc(C(F)(F)F)c2)OCc2ccccc2-c2c(n(C)c3ccccc23)C1=O	.	0	2	25*	3	1
O=C(Nc1nccs1)[C@H]1[C@H](CO)[C@H]2Cn3c(cccc3=O)[C@@H]1N2C(=O)C1CCCC1	0	0	.	18	-3	.
C/C=C/c1ccccc1[C@H]1[C@H](C#N)N(C(=O)CN2CCOCC2)[C@H]1CO	.	0	8	-7	-11	-3
COc1ccc(C(=O)OCc2c(-c3cccc(OC)c3)ncc3ccccc23)cc1	2	0	-3	22*	8	-3
O=C(C[C@H]1C(=O)N(Cc2ccccc2)C[C@@H]1Cc1ccccc1)Nc1ccc(Br)cc1	0	0	.	26*	.	2
CCN1[C@@H]2Cn3c(ccc(-c4ccccc4F)c3=O)[C@H]1[C@@H](C(=O)NCCOC)[C@@H]2CO	0	0	1	12	.	-4
O=C1NC(=Nc2cccnc2)S/C1=C/c1ccc(F)cc1	0	0	12	2	1	14*
CO[C@@H]1CN(C)C(=O)c2ccc(NC(=O)CC(F)(F)F)cc2OC[C@H](C)N(C(=O)C2CC2)C[C@@H]1C	.	0	12	-6	-7	-2
O=C(c1ccccc1)N1CC[C@@H]2[C@H](CO)Nc3ccc(C#Cc4ccccc4F)cc3[C@@H]21	3	0	-1	7	2	-2
CN1/C(=C\C=C2/C(=O)Oc3ccccc3C2=O)C(C)(C)c2ccccc21	.	2	.	14	-32	4
CC(=O)N[C@@H]1CC[C@H](CCNC(=O)C2CCCCC2)O[C@H]1CO	.	1	-3	4	.	0
O=C(C[C@H]1CC[C@@H](NC(=O)c2ccccn2)[C@@H](CO)O1)NCc1cccc(F)c1	46	0	7	8	.	-3
Cc1cc(C2=NNC(=NCCc3ccccc3)SC2)c(C)n1-c1c(C)n(C)n(-c2ccccc2)c1=O	0	.	63*	0	2	3
CCS(=O)(=O)N1CC(=O)N2[C@H](CO)[C@@H](c3ccc(C#CCC(C)C)cc3)[C@@H]2C1	.	0	-2	48*	.	11*
